From ChEMBL document CHEMBL4145488, “Structure-based development of an osteoprotegerin-like glycopeptide that blocks RANKL/RANK interactions and reduces ovariectomy-induced bone loss in mice” (Eur J Med Chem, 2018)
The source made the active and inactive calls. No cut-off for these calls is given here. Where a SMILES comes first, the peptide text is derived from it. Bridges are numbered along the chain shown (N, C = ends). Triazole bridges read from a SMILES are 1,4-linked. [ ]: non-standard residue; d: D form. The star is where a group is joined. NH(β-GlcNAc) = CC(=O)N[C@@H]1[C@@H](O)[C@H](O)[C@@H](CO)O[C@H]1N*; Dap(N3) = [N-]=[N+]=NC[C@H](N)C(=O)O; Sec = N[C@@H](C[SeH])C(=O)O; Pra = C#CC[C@H](N)C(=O)O

Key:
[1] = target: T1, Tumor necrosis factor ligand superfamily member 11 (Homo sapiens, UniProt O14788); assay: (§1) Binding affinity to recombinant human sRANKL expressed in Escherichia coli by SPR assay
T1 sequence (O14788 whole entry): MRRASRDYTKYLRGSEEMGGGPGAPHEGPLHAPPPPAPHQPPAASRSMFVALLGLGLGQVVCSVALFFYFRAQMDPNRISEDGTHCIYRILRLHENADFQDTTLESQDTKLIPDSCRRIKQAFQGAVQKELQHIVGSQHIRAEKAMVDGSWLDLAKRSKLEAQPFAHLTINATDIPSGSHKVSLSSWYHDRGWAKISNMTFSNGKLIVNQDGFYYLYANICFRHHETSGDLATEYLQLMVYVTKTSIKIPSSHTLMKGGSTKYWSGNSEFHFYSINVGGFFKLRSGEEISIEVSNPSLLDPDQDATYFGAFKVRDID
Procedure, shortened: (§2)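 SPR at 25 °C with recombinant sRANKL immobilized on a CM5 dextran chip at about 3500 RU. Surfaces regenerated between cycles with Gly-HCl at pH 2.5. kon, koff and Kd taken from kinetic fitting of the sensorgrams.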

[2] = target: T2, Tumor necrosis factor ligand superfamily member 11 (Homo sapiens) (UniProt O14788); assay: Binding affinity to recombinant human sRANKL expressed in Escherichia coli assessed as association constant by SPR assay; procedure, shortened: as §2
T2 sequence (whole entry): T1 sequence (O14788 whole entry)

[3] = system: BMMC; assay: Cytotoxicity against C57BL/6 mouse BMMC up to 100 uM after 48 hrs by CCK8 assay; type: cell-based
Procedure, shortened: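 BMMCs seeded at 1×10^5/mL and grown 24 h, then exposed to peptide at 0, 12.5, 25.0, 50.0 or 100.0 µM for 48 h. CCK-8 solution added for 2 h and absorbance read at 450 nm.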

[4] = system: BMMC; assay: Inhibition of RANKL/mCSF-induced osteoclast differentiation in C57BL/6 mouse BMMC assessed as reduction in TRAP-positive multinucleated cells at 30 uM by microscopic method relative to control; type: functional; conditions: C57BL/6, BMMC
[5] = target: T2, Tumor necrosis factor ligand superfamily member 11 (Homo sapiens); assay: Binding affinity to recombinant human sRANKL expressed in Escherichia coli assessed as dissociation constant by SPR assay; procedure, shortened: as §2
[6] = Drug metabolism assessed as alpha-chymotrypsin (unknown origin)-mediated compound degradation by measuring parent compound remaining after 8 hrs by HPLC analysis; type: ADME; conditions: human, read-out: Stability
Procedure, shortened: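 Peptide exposed to α-chymotrypsin; percent residual peptide tracked by HPLC. Mean ± SEM of duplicate independent experiments.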

[7] = system: BMMC; assay: Inhibition of RANKL/mCSF-induced osteoclast differentiation in C57BL/6 mouse BMMC assessed as reduction in TRAP-positive multinucleated cells by microscopic method; type: functional, cell-based; conditions: for IC50: C57BL/6, BMMC
[8] = target: T2, Tumor necrosis factor ligand superfamily member 11 (Homo sapiens); assay: as §1; procedure, shortened: as §2
[9] = system: Mus musculus; assay: Inhibition of ovariectomy-induced trabecular bone loss in C57BL/6 mouse distal femur bone assessed as increase in bone mineral density at 20 mg/kg/day, ip after 6 weeks by micro-CT analysis; type: functional, organism-based
Procedure, shortened: (§3)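 Female C57BL/6 mice, 6 weeks old, ovariectomized, six per group; 20.0 mg/kg i.p. daily in saline, or saline vehicle, for 6 weeks. Femurs then scanned by micro-CT for BMD, Tb.N and BS/TV, with 2D/3D reconstruction.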

[10] = system: Mus musculus; assay: Inhibition of ovariectomy-induced trabecular bone loss in C57BL/6 mouse distal femur bone assessed as increase in trabecular number at 20 mg/kg/day, ip after 6 weeks by micro-CT analysis; type: functional, organism-based; procedure, shortened: as §3
[11] = system: Mus musculus; assay: Inhibition of osteoclastogenesis in ovariectomized C57BL/6 mouse assessed as decrease in serum TRAcp5B level at 20 mg/kg/day, ip after 6 weeks by ELISA; type: functional, organism-based
Procedure, shortened: (§4)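 Female C57BL/6 mice, 6 weeks old, ovariectomized; six per group (sham, OVX with saline, OVX with peptide). Peptide given at 20.0 mg/kg i.p. daily in saline for 6 weeks. Blood centrifuged and serum stored at -80 °C; IL-6, TRAcp5B, CTX-1 and TNF-α measured by ELISA kits.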

[12] = target: Tumor necrosis factor ligand superfamily member 11/11A (Mus musculus) (UniProt O35235+O35305); assay: Inhibition of RANKL/RANK protein-protein interaction in mouse RAW264.7 cells assessed as reduction in RANKL-stimulated NF-kB signaling pathway activation by measuring decrease in IkBalpha phosphorylation after 2 hrs by immunoblot assay; type: cell-based
Tumor necrosis factor ligand superfamily member 11/11A (Mus musculus), sequence (O35235 139-316 limits assumed): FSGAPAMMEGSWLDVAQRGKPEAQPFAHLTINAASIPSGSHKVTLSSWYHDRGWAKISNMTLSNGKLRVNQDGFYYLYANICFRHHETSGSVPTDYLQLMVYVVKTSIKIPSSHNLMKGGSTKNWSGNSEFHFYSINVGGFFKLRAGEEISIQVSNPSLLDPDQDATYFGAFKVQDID
Tumor necrosis factor ligand superfamily member 11/11A (Mus musculus), sequence (O35305 31-625 partner limits assumed): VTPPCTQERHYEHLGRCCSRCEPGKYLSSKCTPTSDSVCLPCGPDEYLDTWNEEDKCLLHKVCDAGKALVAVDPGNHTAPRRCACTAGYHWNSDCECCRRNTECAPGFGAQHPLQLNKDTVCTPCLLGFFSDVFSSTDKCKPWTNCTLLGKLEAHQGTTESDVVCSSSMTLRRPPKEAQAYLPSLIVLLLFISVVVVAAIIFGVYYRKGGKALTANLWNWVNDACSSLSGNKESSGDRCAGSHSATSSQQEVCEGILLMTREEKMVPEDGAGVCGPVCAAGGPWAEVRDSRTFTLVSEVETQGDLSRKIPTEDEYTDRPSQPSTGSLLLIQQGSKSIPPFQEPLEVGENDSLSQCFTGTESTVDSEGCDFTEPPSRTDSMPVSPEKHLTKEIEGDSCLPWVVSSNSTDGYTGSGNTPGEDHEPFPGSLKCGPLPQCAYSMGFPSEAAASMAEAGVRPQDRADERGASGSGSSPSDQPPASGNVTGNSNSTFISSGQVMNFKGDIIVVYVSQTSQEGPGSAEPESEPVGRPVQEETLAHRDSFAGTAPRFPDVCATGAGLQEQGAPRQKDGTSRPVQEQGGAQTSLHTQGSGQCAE
Procedure, shortened: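 RAW264.7 cells (1×10^5/well) cultured 12 h, pretreated with or without peptide for 2 h, then stimulated with 300 ng/mL sRANKL for the indicated periods. Lysates (20 µg) run on SDS-PAGE and blotted for phospho-IκBα, IκBα and ERK2; ECL detection.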

[13] = system: Mus musculus; assay: Inhibition of ovariectomy-induced trabecular bone loss in C57BL/6 mouse distal femur bone assessed as increase in bone volume expressed per unit total volume at 20 mg/kg/day, ip after 6 weeks by micro-CT analysis; type: functional, organism-based; procedure, shortened: as §3
[14] = system: Mus musculus; assay: Inhibition of ovariectomy-induced trabecular bone loss in C57BL/6 mouse assessed as reduction in TRAP-positive multinucleated cells in distal femur bone at 20 mg/kg/day, ip after 6 weeks by microscopic method; type: functional, organism-based
Procedure, shortened: (§5)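 Female C57BL/6 mice, 6 weeks old, ovariectomized, six per group; 20.0 mg/kg i.p. daily in saline, or saline, for 6 weeks. Femurs fixed in 4 % paraformaldehyde for 4 days and decalcified in 10% EDTA for 2 weeks. 4 µm paraffin sections of the metaphysis stained with H&E (trabecular area) or TRAP (osteoclasts counted).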

[15] = system: Mus musculus; assay: Inhibition of osteoclastogenesis in ovariectomized C57BL/6 mouse assessed as decrease in serum TNFalpha level at 20 mg/kg/day, ip after 6 weeks by ELISA; type: functional, organism-based; procedure, shortened: as §4
[16] = system: Mus musculus; assay: Inhibition of osteoclastogenesis in ovariectomized C57BL/6 mouse assessed as decrease in serum CTX-1 level at 20 mg/kg/day, ip after 6 weeks by ELISA; type: functional, organism-based; procedure, shortened: as §4
[17] = system: Mus musculus; assay: Inhibition of osteoclastogenesis in ovariectomized C57BL/6 mouse assessed as decrease in serum IL-6 level at 20 mg/kg/day, ip after 6 weeks by ELISA; type: functional, organism-based; procedure, shortened: as §4
[18] = system: Mus musculus; assay: Inhibition of ovariectomy-induced trabecular bone loss in C57BL/6 mouse distal femur bone assessed as increase in bone surface area expressed per unit total volume at 20 mg/kg/day, ip after 6 weeks by micro-CT analysis; type: functional, organism-based; procedure, shortened: as §3
[19] = system: Mus musculus; assay: Inhibition of ovariectomy-induced trabecular bone loss in C57BL/6 mouse distal femur bone at 20 mg/kg/day, ip after 6 weeks by H and E staining based microscopic method; type: functional, organism-based; procedure, shortened: as §5

| remaining at 8 h [6] [%] | IC50 [7] [µM] | Compound | Kd [1] [µM] | Kapp [2] [M⁻¹ s⁻¹] | Activity [3] | inhibition at 30 µM [4] [%] | Kapp [5] [s⁻¹] | inhibition [7] | Activity [8] | inhibition [9] | inhibition [10] | inhibition [11] | inhibition [12] | inhibition [13] | inhibition [14] | inhibition [15] | inhibition [16] | inhibition [17] | inhibition [18] | inhibition [19] |
| --- | --- | --- | --- | --- | --- | --- | --- | --- | --- | --- | --- | --- | --- | --- | --- | --- | --- | --- | --- | --- |
| 38.5 | – | CC[C@H](C)[C@@H]1NC(=O)[C@H](CCC(=O)O)NC(=O)[C@H](CC(C)C)NC(=O)[C@H](Cc2ccc(O)cc2)NC(=O)[C@H](CCCNC(=N)N)NC(=O)CNC(=O)[C@H](CCC(=O)O)NC(=O)[C@H](CCCCN)NC(=O)[C@@H](NC(C)=O)CSSC[C@@H](C(=O)N[C@@H](CC(C)C)C(N)=O)NC(=O)[C@H](Cc2ccccc2)NC(=O)[C@H](CCC(=O)O)NC1=O (Ac-CKEGRYLEIEFCL-NH2; disulfide 1-12) | 30.9 | 212 | Non-Toxic | 24.4 | 0.0065 | – | – | – | – | – | – | – | – | – | – | – | – | – |
| – | 25.3 | CC[C@H](C)[C@H](NC(=O)[C@H](CC(C)C)NC(=O)[C@H](Cc1ccc(O)cc1)NC(=O)[C@@H]1CSSC[C@H](NC(=O)[C@@H](N)Cc2ccc(O)cc2)C(=O)N[C@@H](CCC(=O)O)C(=O)N[C@@H]([C@@H](C)CC)C(=O)N[C@@H](CCC(=O)O)C(=O)N[C@@H](Cc2ccccc2)C(=O)N1)C(=O)N[C@@H](CCCNC(=N)N)C(=O)O (H-YCEIEFCYLIR-OH; disulfide 2-7) | 2.75 | 496 | – | 55.6 | 0.0013 | – | – | – | – | – | – | – | – | – | – | – | – | – |

The remaining lines, values behind:

| Compound | remaining at 8 h [6] [%] | IC50 [7] [µM] | Kd [1] [µM] | Kapp [2] [M⁻¹ s⁻¹] | Activity [3] | inhibition at 30 µM [4] [%] | Kapp [5] [s⁻¹] | inhibition [7] | Activity [8] | inhibition [9] | inhibition [10] | inhibition [11] | inhibition [12] | inhibition [13] | inhibition [14] | inhibition [15] | inhibition [16] | inhibition [17] | inhibition [18] | inhibition [19] |
| --- | --- | --- | --- | --- | --- | --- | --- | --- | --- | --- | --- | --- | --- | --- | --- | --- | --- | --- | --- | --- |
| CC[C@H](C)[C@@H]1NC(=O)[C@H](CCC(=O)O)NC(=O)[C@H](CC(C)C)NC(=O)[C@H](Cc2ccc(O)cc2)NC(=O)[C@H](CCCNC(=N)N)NC(=O)CNC(=O)[C@H](CCC(=O)O)NC(=O)[C@H](CCCCN)NC(=O)[C@@H](NC(=O)[C@H](CC(=O)N[C@@H]2O[C@H](CO)[C@@H](O)[C@H](O)[C@H]2NC(C)=O)NC(C)=O)CSSC[C@@H](C(=O)N[C@@H](CC(C)C)C(N)=O)NC(=O)[C@H](Cc2ccccc2)NC(=O)[C@H](CCC(=O)O)NC1=O (Ac-D(NH(β-GlcNAc))CKEGRYLEIEFCL-NH2; disulfide 2-13) | > 60.7 | 28.5 | 4.54 | 609 | Non-Toxic | 58.2 | 0.0027 | Dose-dependent effect | Dose-dependent effect | Active | Active | Active | Active | Active | Active | Active | Active | Active | Active | Active |
| CC[C@H](C)[C@@H]1NC(=O)[C@H](CCC(=O)O)NC(=O)[C@H](CC(C)C)NC(=O)[C@H](Cc2ccc(O)cc2)NC(=O)[C@H](CCCNC(=N)N)NC(=O)CNC(=O)[C@H](CCC(=O)O)NC(=O)[C@H](CCCCN)NC(=O)[C@@H](NC(C)=O)Cc2cn(nn2)C[C@@H](C(=O)N[C@@H](CC(C)C)C(N)=O)NC(=O)[C@H](Cc2ccccc2)NC(=O)[C@H](CCC(=O)O)NC1=O (Ac-[Pra]KEGRYLEIEF[Dap(N3)]L-NH2; triazole 1-12) | – | – | – | – | Non-Toxic | 42.1 | – | – | – | – | – | – | – | – | – | – | – | – | – | – |
| CC[C@H](C)[C@@H]1NC(=O)[C@H](CCC(=O)O)NC(=O)[C@H](CC(C)C)NC(=O)[C@H](Cc2ccc(O)cc2)NC(=O)[C@H](CCCNC(=N)N)NC(=O)CNC(=O)[C@H](CCC(=O)O)NC(=O)[C@H](CCCCN)NC(=O)[C@@H](NC(C)=O)C[Se][Se]C[C@@H](C(=O)N[C@@H](CC(C)C)C(N)=O)NC(=O)[C@H](Cc2ccccc2)NC(=O)[C@H](CCC(=O)O)NC1=O (Ac-[Sec]KEGRYLEIEF[Sec]L-NH2; diselenide 1-12) | – | – | – | – | Non-Toxic | 40.6 | – | – | – | – | – | – | – | – | – | – | – | – | – | – |
